Test results reported in ChEMBL document CHEMBL4400518, “Synthesis, antimicrobial and cytotoxic activities, and molecular docking studies of N-arylsulfonylindoles containing an aminoguanidine, a semicarbazide, and a thiosemicarbazide moiety” (Eur J Med Chem, 2019).
In brackets after ≈: the same amount, converted by molar mass.

Key:
Assay type in all cases: functional
Staphylococcus aureus [1] = test: Antibacterial activity against Staphylococcus aureus CMCC(B) 26003 measured after 24 hrs by ELISA; settings: CMCC(B) 26003, 24 h
Procedure, shortened: (§1)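 Broth microdilution MIC. Mid-log bacteria in MHB or TSB diluted 1000-fold, inoculated at 10^5 CFU/mL. Compounds added from DMSO stocks; final DMSO at most 0.05%. Incubation 24 h at 37 °C. Growth read as absorbance at 630 nm. MIC taken as the lowest concentration giving complete growth inhibition. Three independent experiments.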

Staphylococcus aureus [2] = test: Antibacterial activity against Staphylococcus aureus CMCC 25923 measured after 24 hrs by ELISA; settings: CMCC 25923, 24 h; procedure, shortened: as §1
Streptococcus pyogenes = test: Antibacterial activity against Streptococcus pyogenes CMCC 32067 measured after 24 hrs by ELISA; settings: CMCC 32067, 24 h; procedure, shortened: as §1
Streptococcus pneumoniae = test: Antibacterial activity against Streptococcus pneumoniae CMCC 31968 measured after 24 hrs by ELISA; settings: CMCC 31968, 24 h
Enterococcus faecalis = test: Antibacterial activity against Enterococcus faecalis CMCC 29212 measured after 24 hrs by ELISA; settings: CMCC 29212, 24 h; procedure, shortened: as §1
Bacillus subtilis = test: Antibacterial activity against Bacillus subtilis CMCC 63501 measured after 24 hrs by ELISA; settings: CMCC 63501, 24 h; procedure, shortened: as §1
Escherichia coli [3] = test: Antibacterial activity against Escherichia coli CMCC 25922 measured after 24 hrs by ELISA; settings: CMCC 25922, 24 h; procedure, shortened: as §1
Escherichia coli [4] = test: Antibacterial activity against Escherichia coli CMCC 44568 measured after 24 hrs by ELISA; settings: CMCC 44568, 24 h; procedure, shortened: as §1
Pseudomonas aeruginosa [5] = test: Antibacterial activity against Pseudomonas aeruginosa CMCC 27853 measured after 24 hrs by ELISA; settings: CMCC 27853, 24 h; procedure, shortened: as §1
Pseudomonas aeruginosa [6] = test: Antibacterial activity against Pseudomonas aeruginosa CMCC 10104 measured after 24 hrs by ELISA; settings: CMCC 10104, 24 h; procedure, shortened: as §1

Structure (SMILES)	MIC (Staphylococcus aureus [1]) [µM]	MIC (Staphylococcus aureus [2]) [µM]	MIC (Streptococcus pyogenes) [µM]	MIC (Streptococcus pneumoniae) [µM]	MIC (Enterococcus faecalis) [µM]	MIC (Bacillus subtilis) [µM]	MIC (Escherichia coli [3]) [µM]	MIC (Escherichia coli [4]) [µM]	MIC (Pseudomonas aeruginosa [5]) [µM]	MIC (Pseudomonas aeruginosa [6]) [µM]
C/C(=N/NC(N)=O)c1cn(S(=O)(=O)c2ccc(C)cc2)c2ccccc12	346 (≈ 128 µg/mL)	> 346	> 346	> 346	> 346	346 (≈ 128 µg/mL)	> 346	> 346	> 346	> 346
NC(=O)N/N=C\c1cn(S(=O)(=O)c2ccccc2)c2ccc(Br)cc12	38.1 (≈ 16.1 µg/mL)	305 (≈ 128 µg/mL)	> 305	> 305	> 305	19.1 (≈ 8.03 µg/mL)	> 305	> 305	> 305	> 305
C/C(=N/NC(N)=S)c1cn(S(=O)(=O)c2ccc(C)cc2)c2ccccc12	332 (≈ 128 µg/mL)	332 (≈ 128 µg/mL)	> 332	> 332	332 (≈ 128 µg/mL)	166 (≈ 64.1 µg/mL)	332 (≈ 128 µg/mL)	332 (≈ 128 µg/mL)	332 (≈ 128 µg/mL)	> 332
CC/C(=N/NC(=N)N)c1cn(S(=O)(=O)c2ccc(C)cc2)c2ccccc12	5.22 (≈ 2 µg/mL)	10.4 (≈ 4 µg/mL)	5.22 (≈ 2 µg/mL)	83.5 (≈ 32 µg/mL)	20.9 (≈ 8.01 µg/mL)	10.4 (≈ 4 µg/mL)	20.9 (≈ 8.01 µg/mL)	20.9 (≈ 8.01 µg/mL)	334 (≈ 128 µg/mL)	> 334
NC(=S)N/N=C\c1cn(S(=O)(=O)c2ccccc2)c2ccc(Br)cc12	294 (≈ 128 µg/mL)	> 294	> 294	> 294	> 294	> 294	> 294	> 294	> 294	> 294
C/C(=N/NC(N)=S)c1cn(S(=O)(=O)c2ccccc2)c2ccc(Br)cc12	284 (≈ 128 µg/mL)	> 284	> 284	> 284	> 284	284 (≈ 128 µg/mL)	> 284	> 284	> 284	> 284
Cc1ccc(S(=O)(=O)n2cc(/C=N\NC(N)=O)c3cc(Br)ccc32)cc1	295 (≈ 128 µg/mL)	> 295	> 295	> 295	> 295	9.22 (≈ 4.01 µg/mL)	> 295	> 295	> 295	> 295
C/C(=N/NC(N)=S)c1cn(S(=O)(=O)c2ccc(C)cc2)c2ccc(Br)cc12	276 (≈ 128 µg/mL)	276 (≈ 128 µg/mL)	> 276	> 276	> 276	> 276	> 276	> 276	> 276	> 276
Cc1ccc(S(=O)(=O)n2cc(/C=N\NC(N)=S)c3ccccc32)cc1	343 (≈ 128 µg/mL)	> 343	> 343	> 343	> 343	> 343	> 343	> 343	343 (≈ 128 µg/mL)	> 343
Cc1ccc(S(=O)(=O)n2cc(/C=N\NC(N)=O)c3ccccc32)cc1	44.9 (≈ 16 µg/mL)	180 (≈ 64.1 µg/mL)	> 360	> 360	> 360	44.9 (≈ 16 µg/mL)	360 (≈ 128 µg/mL)	360 (≈ 128 µg/mL)	360 (≈ 128 µg/mL)	> 360
C/C(=N/NC(N)=S)c1cn(S(=O)(=O)c2ccccc2)c2ccccc12	344 (≈ 128 µg/mL)	344 (≈ 128 µg/mL)	> 344	> 344	> 344	172 (≈ 64.1 µg/mL)	344 (≈ 128 µg/mL)	344 (≈ 128 µg/mL)	344 (≈ 128 µg/mL)	> 344
CC/C(=N/NC(N)=O)c1cn(S(=O)(=O)c2ccccc2)c2ccccc12	> 346	346 (≈ 128 µg/mL)	> 346	> 346	> 346	> 346	> 346	> 346	> 346	> 346
NC(=S)N/N=C\c1cn(S(=O)(=O)c2ccccc2)c2ccccc12	179 (≈ 64.1 µg/mL)	> 358	> 358	> 358	> 358	> 358	> 358	> 358	358 (≈ 128 µg/mL)	> 358
CC/C(=N/NC(N)=O)c1cn(S(=O)(=O)c2ccc(C)cc2)c2ccc(Br)cc12	> 277	> 277	> 277	> 277	> 277	> 277	> 277	> 277	> 277	> 277
CC/C(=N/NC(=N)N)c1cn(S(=O)(=O)c2ccccc2)c2ccccc12	21.7 (≈ 8.01 µg/mL)	21.7 (≈ 8.01 µg/mL)	10.8 (≈ 4 µg/mL)	10.8 (≈ 4 µg/mL)	43.4 (≈ 16 µg/mL)	> 347	43.4 (≈ 16 µg/mL)	43.4 (≈ 16 µg/mL)	173 (≈ 64.1 µg/mL)	43.4 (≈ 16 µg/mL)
CC/C(=N/NC(N)=S)c1cn(S(=O)(=O)c2ccc(C)cc2)c2ccc(Br)cc12	134 (≈ 64.2 µg/mL)	268 (≈ 128 µg/mL)	> 268	> 268	> 268	> 268	268 (≈ 128 µg/mL)	268 (≈ 128 µg/mL)	> 268	> 268
C/C(=N/NC(N)=O)c1cn(S(=O)(=O)c2ccccc2)c2ccccc12	360 (≈ 128 µg/mL)	> 360	> 360	> 360	> 360	89.9 (≈ 32 µg/mL)	> 360	> 360	> 360	> 360
CC/C(=N/NC(N)=S)c1cn(S(=O)(=O)c2ccccc2)c2ccccc12	64 (≈ 24.7 µg/mL)	332 (≈ 128 µg/mL)	> 332	> 332	166 (≈ 64.1 µg/mL)	82.9 (≈ 32 µg/mL)	332 (≈ 128 µg/mL)	332 (≈ 128 µg/mL)	332 (≈ 128 µg/mL)	> 332
Cc1ccc(S(=O)(=O)n2cc(/C=N\NC(N)=S)c3cc(Br)ccc32)cc1	284 (≈ 128 µg/mL)	> 284	> 284	> 284	> 284	> 284	> 284	> 284	> 284	> 284
CC/C(=N/NC(N)=O)c1cn(S(=O)(=O)c2ccccc2)c2ccc(Br)cc12	> 286	> 286	> 286	> 286	> 286	> 286	> 286	> 286	> 286	> 286
